In the library only some 4% were active in any assay of this set; here they are far more common.
FAS TE block = blocks the thioesterase domain of human fatty acid synthase | recombinant FAS-TE, OMFH fluorogenic substrate, fluorescence endpoint | inhibition, % at 15 µM | 360,000 tested, 0.67% active | AID 602261;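 active = compounds whose normalised, plate-corrected inhibition of enzyme fluorescence in the single-dose primary screen is 50% or more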
SENP1 FRET inh = blocks the human SENP1 SUMO protease catalytic domain; recombinant SENP1 catalytic domain, CyPet-SUMO1-YPet FRET cleavage; inhibition, % at 10 µM; AID 624204; 360,000 tested, 0.21% active;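 active = inhibition at least 30% at 10 µM, raw YFP signal under a set limit, fluorescence ratio 0.5 to 1.5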
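System: Recombinant human SENP1 catalytic domain, His6-tagged | Incubation: Enzyme reaction for 50 min at room temperature, dark | Medium: Tris pH 8 with BME, BSA, NP40 and catalase | Also added: 25 nM SUMO1 FRET substrate | Compound: 10 µM single point, 0.5% DMSO | Measured by: FRET fluorescence in CFP and YFP emission channels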
hiPSC survival = increases survival of single human iPS cells. hiPSC single-cell survival, ATPlite luminescence; 100% = ROCK inhibitor wells, 0% = DMSO. survival enhancement, % at 20 µM. 360,000 tested, 0.044% active; in the data active = survival enhancement above about 18%;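 also: cells exposed to compounds for 16 hours before the ATP read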
GRIN3A LBD mod = modulates the human NR3A ligand-binding domain; Tm shift relative to glycine control, % at 25 µM; 340,000 tested, 2.5% active; NR3A LBD differential scanning fluorimetry, Tm shift; 0% = protein alone, 100% = glycine-bound protein; AID 1259313;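 active = melting temperature shift of at least 10% of the positive control shift, at one fixed dose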
H9c2 protect = protects H9c2 cardiomyocytes from peroxide injury | H2O2 injury protection, ATPLite, 2 h | protection from H2O2 cell death, % at 20 µM | 360,000 tested, 0.63% active | AID 588492;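 active = compounds giving at least 50% protection of heart cells from peroxide-induced death in the single-dose screen, raw or plate-pattern-corrected value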
Arrestin-AP2 inh = inhibitors of human beta-arrestin and AP2 interaction. 340,000 tested, 0.31% active. inhibition, % at 10 µM. FITC-arrestin peptide / GST-AP2 beads, flow cytometry; AP2 beta2 appendage carries R879A mutation;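 active = inhibition above a set limit, near 3 SD of compounds lacking own fluorescence, cut at about 54% in these data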
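System: GST-AP2 R879A bound to glutathione beads, E. coli-expressed. Also added: 50 nM FITC-arrestin peptide. Schedule: compound with beads 12 min RT, then probe 1 h RT. Signal: bead flow cytometry, FITC channel. Read-out basis: percent response.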
Of the large screens only hits and unclear results are named; the others gave an inactive call.

CN(Cc1ccccc1)C(=O)C(=O)c1ccccc1	none (no result: FAS TE block, hiPSC survival, GRIN3A LBD mod, H9c2 protect, Arrestin-AP2 inh)
O=C(OCCC12CC3CC(CC(C3)C1)C2)c1ccc(NCc2cc(O)ccc2O)cc1	GRIN3A LBD mod 26.8
O=C(Nc1cccnc1)c1ccc(COCC(F)(F)F)cc1	GRIN3A LBD mod 11
CC(=O)NC1(C)CCC2CC1C(C)=NC2(C)C (configuration not stated)	none (no result: GRIN3A LBD mod, Arrestin-AP2 inh)
O=C(NNC(=O)c1cccc2ccccc12)c1cccc(Cl)c1	GRIN3A LBD mod 12
Fc1ccc(NC(=S)Nc2ccc(Br)cc2)cc1	GRIN3A LBD mod 15
COC(=O)[C@]12CCCCC=C1N(Cc1ccco1)C(=O)[C@H](CC(=O)NCC13CC4CC(CC(C4)C1)C3)C2	none (no result: GRIN3A LBD mod, H9c2 protect, Arrestin-AP2 inh)
C/C(=N\Nc1cccc([N+](=O)[O-])c1)c1cc(F)ccc1O	GRIN3A LBD mod 10
O=C(/C=C/c1ccccc1)NC(=S)NNC(=O)c1cccnc1	none
CC(NC(=O)c1ccccc1NS(C)(=O)=O)c1ccccc1 (configuration not stated)	GRIN3A LBD mod 20
O=C(Nc1cc(Cl)ccc1N1CCOCC1)c1ccc(Br)o1	none
CC1CCN(S(=O)(=O)c2ccc(NC(=O)Cn3nnc(-c4ccccc4)n3)cc2)CC1	GRIN3A LBD mod 11.2
O=C(CSc1ccc(-c2ccc(Cl)cc2)nn1)Nc1ccc2c(c1)OCCO2	GRIN3A LBD mod 11.5
Cc1ccc(Nc2nc(-c3c(C)n(C)n(-c4ccccc4)c3=O)c(C)s2)cc1	none
Nc1ccn([C@@H]2O[C@H](C(=O)N3CCCN(Cc4ccccc4F)CC3)[C@@H](O)[C@H]2O)c(=O)n1	none (no result: GRIN3A LBD mod, H9c2 protect, Arrestin-AP2 inh)
S=C(NCCc1ccccc1)N/N=C/c1ccc(Cl)cc1	none
CCCCCCCCN1[C@@H](CC(=O)O)c2cc(C(F)(F)F)ccc2S1(=O)=O	none
C/C(=N\NC(=O)c1cccc(N/N=C(\C)c2cc(O)ccc2O)c1)c1cc(O)ccc1O	GRIN3A LBD mod 14
CC(=O)c1ccc(NC(=O)C(C)OC(=O)C(C)Oc2cccc(C)c2)cc1 (configuration not stated)	GRIN3A LBD mod 10
CC(NC(=O)C1CCCN1C(=O)c1cccs1)c1ccc(Cl)cc1Cl (configuration not stated)	none (no result: GRIN3A LBD mod, Arrestin-AP2 inh)
Cc1ccc(Nc2nc(=O)c3cc([N+](=O)[O-])ccc3s2)cc1	GRIN3A LBD mod 13
CN(C(=O)Cc1noc2ccccc12)c1ccccc1	GRIN3A LBD mod 12
CCNC(=O)c1ccc(CSc2nc3ccccc3s2)cc1	GRIN3A LBD mod 32.6
COC(=O)C1=C(C)NC(C)=C(C(=O)OC)C1c1cc2cc(C)ccc2[nH]c1=O	none
COc1cc(NC(=O)c2sc3ncn(CC(=O)N4CCCCC4C)c(=O)c3c2C)cc(OC)c1OC (configuration not stated)	none (no result: GRIN3A LBD mod, Arrestin-AP2 inh)
COc1cc(NC(=O)c2cc(-c3cccnc3)nc3ccc(Br)cc23)cc(OC)c1	GRIN3A LBD mod 10.1
CSc1ccc(-c2cc3c(c4c2ccn4C)C2CCC3O2)cc1 (configuration not stated)	none (no result: GRIN3A LBD mod, Arrestin-AP2 inh)
Cc1ccc(NC(=O)CSCC(=O)N(C)Cc2c(F)cccc2Cl)cc1	none (no result: GRIN3A LBD mod, Arrestin-AP2 inh)
CCC(c1nnnn1-c1ccc2c(c1)OCCO2)N1CCN(c2cccc(C)c2C)CC1 (configuration not stated)	none (no result: GRIN3A LBD mod, H9c2 protect, Arrestin-AP2 inh)
CC(=O)c1ccc(N2CCN(C(=O)COc3ccccc3F)CC2)c(F)c1	GRIN3A LBD mod 10.1
COc1ccc(C(=O)N/N=C/c2ccc(OC(=O)c3ccccc3)cc2)cc1	none
Cc1cc(NC(=O)COC(=O)COc2ccc3c4c(c(=O)oc3c2)CCC4)no1	H9c2 protect 53
Cc1cc2nc(-c3ccc(C#N)cc3)c(Cc3ccsc3)n2c(C)c1Br	none (no result: GRIN3A LBD mod, H9c2 protect, Arrestin-AP2 inh)
COc1nnc(-c2ccc(C)c(S(=O)(=O)NCCO)c2)c2ccccc12	H9c2 protect 62
CN(C)Cc1cc(O)c(CN(C)C)cc1O	SENP1 FRET inh 32, H9c2 protect 61
Cc1cc(Br)cn2c(Cc3cccc(F)c3)c(-c3ccccc3)nc12	none (no result: GRIN3A LBD mod, Arrestin-AP2 inh)
O/C(=C\c1ccc2ccccc2n1)c1ccc(O)cc1O	GRIN3A LBD mod 34.8
O=C(Nc1nc(-c2cccnc2)cs1)c1ccccc1Cl	none
CCOC(=O)c1ccccc1NS(=O)(=O)c1ccc(C)cc1	none
